# Source: PubChem
# PolyA inh: blocks polyadenylation in yeast reporter cells. S. cerevisiae SKY197-pL101 polyadenylation reporter, beta-gal luminescence; efflux-impaired pdr1/pdr3 knockout yeast; score 100 = 6 SD above DMSO. actives 0.02% (n = 300,000). activity score, % at 12 µM. AID 1875;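 active = lowest replicate activity score at least 50, where 100 means six control SD above control mean; inconclusive = lowest score under 50 but half or more replicates reach 50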;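 also: yeast exposed to compound for 9 h at 30 °C; higher score means more reporter readthrough which indicates perturbed polyadenylation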
# Calb FLC: affects C. albicans growth with fluconazole | C. albicans CaCi-2 (fluconazole-resistant clinical isolate) + fluconazole, Alamar Blue growth, 48 h | growth inhibition, % (no concentration beside the values) | AID 1979 | actives 0.57% (n = 300,000);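 active = growth inhibition above about 58% in most replicates, limit read from the data, passing the limit was not always enough; inconclusive = exactly half the replicates above a set limit; inactive = most replicates below a set limit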;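 also: all wells also contain fluconazole at 8 µg/ml as a sub-toxic cotreatment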
# NLRP3 yeast inh: inhibitors of NALP3 inflammasome in yeast; Yeast reconstituted NLRP3/ASC/caspase-1, beta-gal luminescence, 24 h; actives 0.39% (n = 330,000); inhibition, % at 10 µM;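 active = inhibition of 50% or more; inactive = inhibition below 50%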
# L major viab: inhibitors of Leishmania major promastigote growth; Leishmania major promastigotes, resazurin fluorescence viability; inhibition, % at 10 µM; actives 9% (n = 200,000); in the data active = inhibition above about 50%;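 also: promastigotes grown with compound for 44 hours at 28 °C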
# NALP1 inh: blocks the NALP1 inflammasome reconstituted in yeast; AID 2071; actives 0.61% (n = 280,000); inhibition, % at 10 µM; S. cerevisiae NALP1/ASC/caspase-1 growth, X-gal OD620, 72 h; in the data active = inhibition mostly above about 24%, no sharp cut-off; inactive = mostly below about 32%
# T cruzi inh: T. cruzi replication inhibition; T. cruzi beta-gal in NIH3T3, luminescence, 90 h; actives 1.4% (n = 300,000); AID 1885; inhibition, % (test concentration not listed);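 active = mean inhibition across valid replicates above about 55%, limit read from the data; inconclusive = mean below that limit but half or more replicates reach it; inactive = mean below it, under half of replicates reach it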;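 also: signal also drops with host cell toxicity which is not excluded here; higher percent means less beta-gal luminescence so fewer parasites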
#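 Test system: β-gal T. cruzi (Tulahuen C4) inside NIH/3T3 cells / Quantity: 5,000 cells/well / Measured by: luminescence from GalScreen with 0.05% NP40, read after 60 min / Medium: DMEM plus 2% FBS / Measure: parasite load inhibition, % / Reagent: Tulahuen C4 trypomastigotes, 5000/well / Schedule: co-culture of at least 90 h after 3 h attachment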
# Hits are given with their value; . = inactive; ? = inconclusive; / = not tested or not shown. The sample as a whole holds a higher share of hits than the screen did.
SMILES,PolyA inh,Calb FLC,NLRP3 yeast inh,L major viab,NALP1 inh,T cruzi inh
O=C(COc1ccc2ccccc2c1Br)NCc1ccccn1,.,.,.,.,.,.
COc1ccc(C2C(C#N)=C(N)N(c3sc4c(c3C#N)CCCC4)C3=C2C(=O)CC(C)(C)C3)cc1 (configuration not stated),.,.,.,83,.,.
N/C(=N\OC(=O)c1cccc(C(F)(F)F)c1)c1cnccn1,.,.,.,/,.,.
CCN(CC)CCNC(=O)COc1ccc(Cl)cc1Cl,.,.,.,75,.,.
Cc1ccc(/C=C2/SC(=S)N(CCC(=O)N3CCN(C)CC3)C2=O)cc1,.,.,.,97.0,.,.
COC(=O)c1ccc(NC(=O)C2CCCN2S(=O)(=O)c2ccc(OC)cc2)cc1 (configuration not stated),.,.,.,58,.,.
COc1cccc(C(=O)N2CCC(C(=O)NCc3ccc(C)cc3)CC2)c1,.,.,.,/,.,.
O=c1c2ccccc2[nH]c(=S)n1CCCN1CCN(C2CCCCC2)CC1,/,/,.,97.6,.,/
CC(C)OCC(O)CN1CCN(CCN2C(=O)c3cccc4cccc(c34)C2=O)CC1 (configuration not stated),.,.,.,/,.,.
O=C(CSc1nnc(Cc2cccs2)n1-c1ccccc1)NCc1ccc2c(c1)OCO2,.,.,.,.,.,.
COc1ccc(NC(=O)c2ccc(C)o2)c([N+](=O)[O-])c1,.,.,.,.,.,.
O=C(Nc1ccc(CN2CCOCC2)cc1)c1ccc2ccccc2c1,.,.,.,/,.,.
O=C(c1ccc(S(=O)(=O)c2ccccc2Cl)c([N+](=O)[O-])c1)N1CCN(Cc2ccccc2)CC1,.,.,.,76,.,.
O=C(CC(=O)c1cccc([N+](=O)[O-])c1)Nc1ccccc1Cl,.,103,.,.,.,.
COc1ccccc1C(c1nnnn1CCc1ccccc1)N1CCN(c2ccccc2)CC1 (configuration not stated),.,.,.,.,.,.
COc1ccc(N2CCN(C(CNC(=O)C(=O)NC3CCCC3)c3ccco3)CC2)cc1 (configuration not stated),.,.,.,/,/,.
COc1cc2c(CCNC(C)=O)c[nH]c2cc1O,.,.,.,/,/,.
COc1ccc(N2CCN(c3nc(Nc4ccc(C)c(F)c4)nc(N4CCCC4)n3)CC2)cc1,.,.,.,.,.,68
COCCOC(=O)C1=C(N)OC2=C(C(=O)CC(C)(C)C2)C1c1cccnc1 (configuration not stated),.,.,.,82,.,.
O=C(c1ccc(Cn2c(=O)[nH]c3ccccc3c2=O)cc1)N1CCN(c2ccc(Cl)cc2)CC1,.,.,.,96,.,.
COc1ccccc1NS(=O)(=O)c1cccc(NC(=O)c2nc3nc(C)cc(C)n3n2)c1,.,.,.,72,.,.
CCn1c(=S)[nH]c2scc(-c3cccs3)c2c1=O,.,80,/,.,.,.
S=C(NCCCn1ccnc1)Nc1cccc(Cl)c1,.,.,.,.,.,.
O=S1(=O)N=C(Nc2ccc(N3CCOCC3)cc2)c2ccccc21,/,86,.,.,.,.
Cc1c(OCc2ccc(C(=O)O)cc2)ccc2c(-c3ccccc3)cc(=O)oc12,.,.,.,/,.,.
SMILES,PolyA inh,Calb FLC,NLRP3 yeast inh,L major viab,NALP1 inh,T cruzi inh
CCN(C1CCCCC1)S(=O)(=O)c1ccc(S(=O)(=O)NCCc2ccncc2)cc1,.,.,.,.,.,?
COc1cccc(CN2CCNC(=O)C2CC(=O)N(C)C2CCOCC2)c1OC (configuration not stated),.,.,.,/,.,.
O=C(Cc1ccccc1)Nc1ccc(N2CCOCC2)cc1N1CCOCC1,.,.,.,.,.,.
CC(C)C(=O)Nc1cccc(C(=O)Nc2nnc(C(C)C)s2)c1,.,.,.,53,.,.
C/C=C/c1ccc(OCCCNCC(C)O)c(OC)c1 (configuration not stated),.,.,.,.,.,.
COc1ccc(CC2(CO)CCN(C(C)Cc3ccc(Cl)cc3)CC2)cc1 (configuration not stated),.,.,.,86,.,.
Cc1csc(NC(=O)CSc2nnc(-c3ccccn3)n2-c2ccc(C)c(C)c2)n1,.,.,.,68.5,.,.
O=C(COc1ccc2c(c1)CCC2)N1CCc2ccccc21,.,.,.,52,.,.
O=S(=O)(NCCCN1CCOCC1)c1ccc2ccccc2c1,.,.,.,91,.,.
O=C(CSc1nc(Nc2ccccc2)nc(N2CCOCC2)n1)Nc1ccc([N+](=O)[O-])cc1,.,.,.,.,.,57
CCOC(=O)c1cc(-c2ccccc2)n(CC(=O)Nc2ccc(OC)cc2)c1C,.,.,.,51,.,.
O=C(NNC1=C(C(=O)C(F)(F)F)CCC1)c1ccc(Br)cc1,.,92.2,.,.,.,.
Cc1ccc(OCc2cc(C(=O)N(C)Cc3cnn(-c4ccccc4C)c3)no2)cn1,.,.,.,/,.,.
Cc1ccc(C(=O)C(C)Oc2cccc(NC(=O)c3ccco3)c2)cc1 (configuration not stated),.,.,.,97,.,.
S=C(Nc1ccc(Br)cc1)N1CCN(c2ccccn2)CC1,.,.,.,/,.,.
CCN(CC)C(=O)c1[nH]cnc1C(=O)N[C@H](C)c1ccccc1,/,/,.,/,/,/
C/C(=N\NC(=O)C1CCCC1)c1ccc(Cl)c(Cl)c1,/,112,.,/,.,/
Cc1ccc(S(=O)(=O)N(C)c2ccc(OC(=O)c3cc(=O)[nH]c4ccccc34)cc2)cc1,/,/,.,/,/,/
N#Cc1ccccc1NC(=O)c1ccccc1OCC(=O)Nc1ccc2c(c1)oc1ccccc12,.,.,.,.,/,61
COc1ccc(S(=O)(=O)NC2(C(F)(F)F)NC(=O)N(CCc3ccc(OC)c(OC)c3)C2=O)cc1 (configuration not stated),.,.,.,/,.,.
COc1ccccc1CNC(=O)CCS(=O)(=O)c1ccc2c(c1)CCCN2C(C)=O,.,.,.,.,.,.
Cc1cccc2nc(-c3ccccc3)nc(N3CCC(O)(c4ccc(Cl)cc4)CC3)c12,.,.,.,78.8,.,59.6
COc1ccc(OC)c(NC(=O)CSc2nc3n[nH]c(C)c3c(=N)n2-c2cccc(Cl)c2C)c1,.,.,.,/,.,.
COc1cccc(OCCCn2cc(/C=C3/C(=N)N4C=C(C)SC4=NC3=O)c3ccccc32)c1,.,.,.,95,.,57
Cn1c(=O)c2c(nc(N/N=C/c3ccc(OC(=O)c4ccco4)cc3)n2Cc2ccccc2Cl)n(C)c1=O,.,.,.,55,.,.
O=C(CN1C(=O)CSc2ncccc21)Nc1ccccc1F,.,.,.,/,.,.
S=C(NCCC1=CCCCC1)Nc1ccc(Cl)cc1,.,?,.,.,.,.
CN(C)c1ccc(CNCCC(Cc2ccccc2)c2ccco2)cc1 (configuration not stated),.,.,.,/,/,60.9
